Experimental findings from ChEMBL document CHEMBL3992522, “Antileishmanial Activity of Pyrazolopyridine Derivatives and Their Potential as an Adjunct Therapy with Miltefosine” (J Med Chem, 2017) are described below.

The structures appear in SMILES notation. pIC50: −log10 of the molar value. Calls of active or inactive are those of the source. The calls are words filed in the database; no cut-off is given here.

Series [1] concerns Leishmania donovani. The series is described as follows: Antileishmanial activity against Leishmania donovani MHOM/IN/80/DD8 promastigote forms harboring luciferase gene at 25 uM after 72 hrs by Steady-Glo reagent based luminescence assay relative to control. The class given is functional. The conditions noted are these: MHOM/IN/80/DD8, 72 h, read-out: GI. The method, boiled down:
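Exponential-phase Dd8-Luc promastigotes at 1×10^6/mL in M199 with 10% FBS, 24 °C, given 50 and 25 µM for 72 h. Vehicle 0.1% DMSO. Steady-Glo added 1:1, luminescence (RLU) read. IC50 from four-parameter Hill regression, derived only where inhibition exceeded 90%. Means of at least three independent experiments.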

In series [2] the test system is Leishmania donovani. Briefly: Antileishmanial activity against Leishmania donovani MHOM/IN/80/DD8 amastigote forms harboring luciferase gene infected in mouse J774 cells after 72 hrs by Steady-Glo reagent based luminescence assay. The series is classed as functional, cell-based. The note with it: MHOM/IN/80/DD8, J774, 72 h.
In series [3] the test system is Leishmania donovani. The series is described as follows: Antileishmanial activity against Leishmania donovani MHOM/IN/80/DD8 promastigote forms harboring luciferase gene at 50 uM up to 72 hrs by MTT assay relative to control. The class given is functional. The note with it: MHOM/IN/80/DD8, 72 h.
Series [4] is described as follows: Metabolic stability in mouse liver S9 fractions assessed as rate constant for metabolism at 1 mM after 60 mins in presence of NADPH by HPLC method. The series is classed as ADME, tissue-based.
In series [5] the test system is Leishmania donovani. The series is described as follows: Antileishmanial activity against Leishmania donovani amastigote forms infected in Balb/c mouse assessed as inhibition of parasitic burden in spleen at 50 mg/kg, ip administered for 5 consecutive days measured on day 7 post last treatment by Giemsa staining based assay relative to control. The class given is functional. The conditions noted are these: 168 h.

Series [6] has as its system Leishmania donovani. Briefly: Antileishmanial activity against Leishmania donovani amastigote forms infected in Balb/c mouse assessed as inhibition of parasitic burden in spleen at 100 mg/kg, ip administered for 5 consecutive days measured on day 7 post last treatment by Giemsa staining based assay relative to control. The series is classed as functional. The conditions noted are these: 168 h.

Series [7] relates to Leishmania donovani. The series is described as follows: Antileishmanial activity against Leishmania donovani amastigote forms infected in Balb/c mouse assessed as inhibition of parasitic burden in spleen at 200 mg/kg, ip administered for 5 consecutive days measured on day 7 post last treatment by Giemsa staining based assay relative to control. The conditions noted are these: Leishmania donovani, ip, 168 h. The series is classed as functional.

Series [8] has as its system Leishmania donovani. The series is described as follows: Antileishmanial activity against Leishmania donovani amastigote forms infected in Balb/c mouse assessed as reduction in spleen weight at 12.5 to 200 mg/kg, ip administered for 5 consecutive days. The series is classed as functional, organism-based.
The subject of series [9] is Mus musculus. The series is described as follows: Increase in IL-12 level in Balb/c mouse splenocytes infected with Leishmania donovani amastigote forms at 25 mg/kg, ip co-treated with 5 mg/kg, po miltefosine administered for 5 consecutive days measured on day 4 post last treatment by sandwich ELISA relative to control. The series is classed as functional. In outline: (§1)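 Splenocytes (2×10^6) from treated infected BALB/c mice taken on day 4 or 7 post-treatment. Cultured in phenol-red-free RPMI 1640 with 5 μg/mL soluble L. donovani antigen for 72 h at 37 °C, 5% CO2. Supernatant cytokines measured by sandwich ELISA against a standard curve. Mean ± SD, n = 5 mice per group, three independent experiments.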

The subject of series [10] is Mus musculus. The series is described as follows: Increase in TNFalpha level in Balb/c mouse splenocytes infected with Leishmania donovani amastigote forms at 25 mg/kg, ip co-treated with 5 mg/kg, po miltefosine administered for 5 consecutive days measured on day 7 post last treatment by sandwich ELISA relative to control. The series is classed as functional. The method, boiled down:
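BALB/c mice infected with L. donovani (15 days); treatment for 5 consecutive days, test compound i.p. in 8% DMSO/water, miltefosine oral in TDW; sacrificed day 4 and day 7 post-treatment, n = 5 per group. Splenocytes (2×10^6) cultured 72 h in phenol red-free RPMI 1640 with 5 μg/mL SLA; supernatant cytokines by sandwich ELISA.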

The subject of series [11] is Mus musculus. The series is described as follows: Increase in IL-12 level in Balb/c mouse splenocytes infected with Leishmania donovani amastigote forms at 25 mg/kg, ip co-treated with 5 mg/kg, po miltefosine administered for 5 consecutive days measured on day 7 post last treatment by sandwich ELISA relative to control. The series is classed as functional. The method, boiled down:
as §1
On the technique in general: An ELISA detects its analyte on a solid surface through an enzyme-linked reagent.

Series [12] concerns Mus musculus. Briefly: Decrease in TGFbeta level in Balb/c mouse splenocytes infected with Leishmania donovani amastigote forms at 25 mg/kg, ip co-treated with 5 mg/kg, po miltefosine administered for 5 consecutive days measured on day 4 post last treatment by sandwich ELISA relative to control. The class given is functional. In outline:
as §1

Series [13] deals with Mus musculus. The series is described as follows: Decrease in TGFbeta level in Balb/c mouse splenocytes infected with Leishmania donovani amastigote forms at 25 mg/kg, ip co-treated with 5 mg/kg, po miltefosine administered for 5 consecutive days measured on day 7 post last treatment by sandwich ELISA relative to control. The class given is functional. The method, boiled down:
as §1

In series [14] the test system is Mus musculus. Briefly: Decrease in IL-10 level in Balb/c mouse splenocytes infected with Leishmania donovani amastigote forms at 25 mg/kg, ip co-treated with 5 mg/kg, po miltefosine administered for 5 consecutive days measured on day 7 post last treatment by sandwich ELISA relative to control. The series is classed as functional. The method, boiled down: as §1

Series [15] relates to Leishmania donovani. The series is described as follows: Induction of apoptosis in Leishmania donovani MHOM/IN/80/DD8 promastigote forms assessed as late apoptotic cells at 50 uM after 48 hrs by Annexin V-FITC/propidium iodide staining based flow cytometry (reference value: 0.86%). The series is classed as functional.
Series [16] deals with Leishmania donovani. Briefly: Induction of apoptosis in Leishmania donovani MHOM/IN/80/DD8 promastigote forms assessed as early apoptotic cells at 50 uM after 48 hrs by Annexin V-FITC/propidium iodide staining based flow cytometry (reference value: 7.41%). The series is classed as functional.
Series [17] relates to Leishmania donovani. The series is described as follows: Induction of apoptosis in Leishmania donovani MHOM/IN/80/DD8 promastigote forms assessed as early apoptotic cells at IC50 after 48 hrs by Annexin V-FITC/propidium iodide staining based flow cytometry (reference value: 7.41%). The class given is functional. A general note: In flow cytometry, cells or beads pass a laser one at a time.

Series [18] relates to Mus musculus. Briefly: Increase in iNOS-mediated NO generation in Balb/c mouse splenocytes infected with Leishmania donovani amastigote forms at 25 mg/kg, ip cotreated with 5 mg/kg, po miltefosine for 5 consecutive days measured on day 4 post last treatment followed by soluble Leishmania donovani promastigote antigen-stimulation for 72 hrs by Griess assay relative to control. The series is classed as functional. In outline:
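Splenocytes from treated infected BALB/c mice (5-day regimen, i.p. test compound, oral miltefosine; n = 5) isolated day 4 and day 7 post-treatment. Cultured in phenol red-free RPMI 1640 with 5 μg/mL SLA for 72 h at 37 °C, 5% CO2. Supernatant nitrite measured by Griess assay at 540 nm against a sodium nitrite standard curve.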
On the technique in general: Nitrite, measured by Griess reagent, commonly stands in for NO production.

Series [19] has as its system Leishmania donovani. The series is described as follows: Induction of mitochondrial membrane potential loss in Leishmania donovani MHOM/IN/80/DD8 promastigote forms at 50 uM after 6 hrs by JC-1 staining based flow cytometry (reference value: 5.02%). The class given is functional.
Series [20] in a line: Elimination rate constant in Swiss mouse at 50 mg/kg, po by LC-MS/MS analysis. The note with it: in vivo. The class given is ADME, organism-based.
A short description of series [21]: Apparent volume of distribution in Swiss mouse at 50 mg/kg, po by LC-MS/MS analysis. The series is classed as ADME, organism-based. The note with it: in vivo.
Series [22] can be described thus: Apparent clearance in Swiss mouse at 50 mg/kg, po by LC-MS/MS analysis. The class given is ADME, organism-based. The note with it: in vivo.
Series [23] has as its system Mus musculus. The series is described as follows: Restoration of T cell proliferation in Balb/c mouse splenocytes infected with Leishmania donovani amastigote forms at <25 mg/kg, ip administered for 5 consecutive days measured on day 4 and 7 post last treatment followed by soluble Leishmania donovani promastigote antigen-stimulation for 72 hrs by MTT assay relative to control.

A word on the pIC50: it is the IC50 on a negative log10 scale, so that one unit is a factor of ten. The term inhibition denotes the share of the control response that was lost under treatment. A lower inhibition goes with little suppression. One may read the inhibition in vivo as the relative decrease from the control value, in per cent. What is called Vd/F is the apparent distribution volume after extravascular dosing. What is called CL/F is the apparent clearance, not corrected for the fraction that reaches the circulation. For the compound `COc1ccc(C2C3=C(CCC3=O)Nc3c2c(-c2c[nH]c4ccccc24)nn3-c2ccc(Cl)c(Cl)c2)cc1OC` (stereo not drawn), the inhibition of growth at 25 µM in the series on Leishmania donovani [1] turned out to be 91.7%. Besides, the pIC50 with Leishmania donovani [2] is 5.39. Besides, the inhibition at 50 µM in the series on Leishmania donovani [3] is greater than 95%. Moreover, the k el at 1 h, 1000 µM in series [4] is 0.000217 s⁻¹. The inhibition in vivo at 50 mg/kg in the series with Leishmania donovani [5] is greater than 91%. In the series with Leishmania donovani [6], the inhibition in vivo at 100 mg/kg was determined as 90%. For the same compound, in the series with Leishmania donovani [7], the inhibition in vivo at 200 mg/kg was 90%. The result in the series with Leishmania donovani [8] was Active. Besides, the “fold change (FC)” value was 12.7 in the series with Mus musculus [9]; 7.3 in the series with Mus musculus [10]; 11.3 in the series with Mus musculus [11]; 5.6 with Mus musculus [18]; 2.2 - 3.4 with Mus musculus [23]. Besides, the “inhibition (INH)” value was 88% in the series with Mus musculus [12], 93% in the series with Mus musculus [13] and 94% in the series on Mus musculus [14]. Also, the Activity with Leishmania donovani [15] amounted to 54.2%; with Leishmania donovani [16] it was 11.6%; in the series on Leishmania donovani [17], 17.2%; in the series with Leishmania donovani [19] it was 15.2%. This compound gave a k el in [20] of 3.89e-05 s⁻¹. For the same compound, the Vd/F in series [21] was 19.6 L/kg. In [22], the CL/F is 47.3 mL/min/kg.
